Active and inactive are the calls of the source. The rule behind the calls is not given here.
Legend:
[1] = molecular target: T1, Glucocorticoid receptor (Homo sapiens) (UniProt P04150); assay: Transactivation activity at GR-mediated modulation of MMTV promoter activity in human A549 cells transfected with luciferase gene linked to MMTV promoter after 16 hrs by luciferase reporter gene assay; assay type: cell-based
T1 sequence (whole entry): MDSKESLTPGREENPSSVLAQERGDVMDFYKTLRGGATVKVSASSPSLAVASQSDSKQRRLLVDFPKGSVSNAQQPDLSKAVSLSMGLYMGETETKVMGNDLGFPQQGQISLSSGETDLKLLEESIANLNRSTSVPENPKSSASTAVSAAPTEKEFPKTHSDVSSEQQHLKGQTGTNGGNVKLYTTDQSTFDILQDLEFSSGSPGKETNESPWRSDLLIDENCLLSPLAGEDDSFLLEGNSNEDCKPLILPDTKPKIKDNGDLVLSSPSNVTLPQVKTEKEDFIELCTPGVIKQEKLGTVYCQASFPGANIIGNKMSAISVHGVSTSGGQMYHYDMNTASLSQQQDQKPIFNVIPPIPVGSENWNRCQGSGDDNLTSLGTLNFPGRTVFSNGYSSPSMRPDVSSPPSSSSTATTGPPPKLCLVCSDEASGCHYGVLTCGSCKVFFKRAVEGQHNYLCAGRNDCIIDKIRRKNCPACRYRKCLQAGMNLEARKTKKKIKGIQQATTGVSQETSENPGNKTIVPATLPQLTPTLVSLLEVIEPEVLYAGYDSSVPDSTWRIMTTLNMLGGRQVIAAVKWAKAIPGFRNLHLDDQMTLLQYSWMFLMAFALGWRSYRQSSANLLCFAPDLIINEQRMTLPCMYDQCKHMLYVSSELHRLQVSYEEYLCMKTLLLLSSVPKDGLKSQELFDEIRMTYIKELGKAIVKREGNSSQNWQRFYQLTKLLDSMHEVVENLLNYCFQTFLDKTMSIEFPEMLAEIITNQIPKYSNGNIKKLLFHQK
How it was run: (§1)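 HeLa or A549 cells transiently transfected with a luciferase reporter under the MMTV promoter (two GREs), in 10% charcoal-stripped FBS. Compound exposure 16 h, then luciferase measured. Activity expressed as percent of the span between DMSO and dexamethasone controls. Mean of at least three runs.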

[2] = molecular target: T1, Glucocorticoid receptor (Homo sapiens); assay: Transrepression activity at glucocorticoid receptor in human LPS and TPA-stimulated U937 cells assessed as effect on glucocorticoid-induced TNFalpha repression by beta lactamase reporter gene assay relative to dexamethasone; assay type: cell-based; details: U-937
How it was run: (§2)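 U937 cells stably carrying a β-lactamase reporter driven by the human TNF-α promoter (-1083 to +182), in 5% charcoal-stripped FBS. Stimulated with 1 µg/mL LPS plus 50 ng/mL TPA, compound exposure 16 h. β-Lactamase read out. Activity expressed as percent of the span between DMSO and 100 nM dexamethasone controls. Mean of at least three runs.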

[3] = molecular target: T2, Glucocorticoid receptor (Homo sapiens, UniProt P04150); assay: Displacement of [3H]-dexamethasone from human full length GR expressed in insect Sf21 cells
T2 sequence (P04150 whole entry): T1 sequence (whole entry)
How it was run: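 Human full-length GR expressed in insect cells, incubated with compound and 3H-dexamethasone overnight at 4 °C. Bound radioactivity quantified after filtration capture. Nonspecific binding defined with excess unlabelled dexamethasone. Mean of at least two runs.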

[4] = molecular target: T1, Glucocorticoid receptor (Homo sapiens); assay: Transactivation activity at GR-mediated modulation of MMTV promoter activity in human A549 cells transfected with luciferase gene linked to MMTV promoter after 16 hrs by luciferase reporter gene assay relative to dexamethasone; assay type: cell-based; how it was run: as §1
[5] = molecular target: T1, Glucocorticoid receptor (Homo sapiens); assay: Transactivation activity at GR-mediated modulation of MMTV promoter activity in human HeLa cells transfected with luciferase gene linked to MMTV promoter after 16 hrs by luciferase reporter gene assay; assay type: cell-based; how it was run: as §1
[6] = molecular target: T1, Glucocorticoid receptor (Homo sapiens); assay: Transrepression activity at glucocorticoid receptor in human LPS and TPA-stimulated U937 cells assessed as effect on glucocorticoid-induced TNFalpha repression by beta lactamase reporter gene assay; assay type: cell-based; details: U-937; how it was run: as §2
[7] = molecular target: T1, Glucocorticoid receptor (Homo sapiens); assay: Transactivation activity at GR-mediated modulation of MMTV promoter activity in human HeLa cells transfected with luciferase gene linked to MMTV promoter after 16 hrs by luciferase reporter gene assay relative to dexamethasone; assay type: cell-based; how it was run: as §1
[8] = Drug uptake in oxazolone-induced Sprague-Dawley rat chronic dermatitis model at 25 mg/kg, po; assay type: ADME, organism-based; set-up: dose 25 mg/kg, route oral; details: in vivo, read-out: Drug uptake
How it was run: (§3)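 Exposure measured in female Sprague-Dawley rats in the oxazolone chronic dermatitis model: sensitization Day 0, ear challenge Days 7 and 9, daily oral dosing for 7 d from Day 7. Exposure expressed as µM h. Blood collected ~4-5 h after last dose.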

[9] = Drug uptake in oxazolone-induced Sprague-Dawley rat chronic dermatitis model at 5 mg/kg, po; assay type: ADME, organism-based; set-up: dose 5 mg/kg, route oral; details: in vivo, read-out: Drug uptake; how it was run: as §3
[10] = test system: Rattus norvegicus; assay: Antiinflammatory activity in oxazolone-induced Sprague-Dawley rat chronic dermatitis model at 0.5 to 5 mg/kg, po qd administered after 7 days of oxazolone sensitization measured after 4 to 5 hrs last post treatment on day 14; assay type: functional, organism-based
How it was run: (§4)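 Intact 6-month-old female Sprague-Dawley rats sensitized with oxazolone on ventral abdomen on Day 0. One randomly selected ear challenged with oxazolone on Days 7 and 9, other ear given vehicle. Daily oral dosing for 7 d from Day 7, with 6-methylprednisolone or DEX as positive controls. Blood taken ~4-5 h after last dose for plasma insulin. Inflammation read as inter-ear thickness difference.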

[11] = test system: Rattus norvegicus; assay: Toxicity in oxazolone-induced Sprague-Dawley rat chronic dermatitis model assessed as increase in plasma insulin level at 0.5 to 5 mg/kg, po qd administered after 7 days of oxazolone sensitization measured after 4 to 5 hrs last post treatment on day 14; assay type: organism-based; set-up: route oral; details: in vivo; how it was run: as §4
[12] = Drug uptake in oxazolone-induced Sprague-Dawley rat chronic dermatitis model at 15 mg/kg, po; assay type: ADME, organism-based; set-up: dose 15 mg/kg, route oral; details: in vivo, read-out: Drug uptake; how it was run: as §3
[13] = test system: Rattus norvegicus; assay: Drug metabolism in oxazolone-induced Sprague-Dawley rat chronic dermatitis model assessed as 2-fluoro-6-(2-((4aS,5R)-1-(4-fluorophenyl)-5-hydroxy-4a-methyl-1,4,4a,5,6,7-hexahydrocyclopenta[f]indazol-5-yl)ethyl)-N-(1-(hydroxymethyl)cyclopropyl)benzamide level at 15 mg/kg, po; details: in vivo
[14] = test system: Rattus norvegicus; assay: Drug metabolism in oxazolone-induced Sprague-Dawley rat chronic dermatitis model assessed as 2-{2-[(4aS,5R)-1-(4-fluorophenyl)-5-hydroxy-4amethyl- 1,4,4a,5,6,7-hexahydrocyclopenta[f]indazol-5-yl]ethyl}benzamide level at 20 mg/kg, po; assay type: ADME, organism-based; set-up: dose 20 mg/kg, route oral; details: in vivo
[15] = Drug uptake in oxazolone-induced Sprague-Dawley rat chronic dermatitis model at 20 mg/kg, po; assay type: ADME, organism-based; set-up: dose 20 mg/kg, route oral; details: in vivo, read-out: Drug uptake; how it was run: as §3

Compound	IP [1]	Emax [2]	Ki [3]	Emax [4]	IP [5]	IP [6]	Emax [7]	AUC [8]	AUC [9]	Activity [10]	Activity [11]	AUC [12]	Drug metabolism [13]	Drug metabolism [14]	AUC [15]
CC(C)NC(=O)c1ccccc1CC[C@]1(O)CCC2=Cc3c(cnn3-c3ccc(F)cc3)C[C@@]21C	60 nM	62%	4 nM	48%	83 nM	170 nM	30%								
C[C@]12Cc3cnn(-c4ccc(F)cc4)c3C=C1CC[C@@]2(O)CCc1cc(F)ccc1C(N)=O	36 nM	70%	< 1 nM	120%	58 nM	89 nM	47%								
CCCNC(=O)c1c(F)cccc1CC[C@]1(O)CCC2=Cc3c(cnn3-c3ccc(F)cc3)C[C@@]21C	26 nM	72%	< 1 nM	25%	43 nM	30 nM	17%								
C=C(C)CNC(=O)c1c(F)cccc1CC[C@]1(O)CCC2=Cc3c(cnn3-c3ccc(F)cc3)C[C@@]21C	95 nM	67%	< 1 nM	24%	132 nM	119 nM	16%								
CCNC(=O)c1ccccc1CC[C@]1(O)CCC2=Cc3c(cnn3-c3ccc(F)cc3)C(O)[C@@]21C (stereo not given in full)	1560 nM	34%	40 nM	20%	1320 nM	958 nM	6%								
C[C@]12Cc3cnn(-c4ccc(F)cc4)c3C=C1CC[C@@]2(O)CCc1cccc(F)c1C(N)=O	9 nM	84%	< 1 nM	75%	11 nM	10 nM	58%								
C=CCNC(=O)c1ccccc1CC[C@]1(O)CCC2=Cc3c(cnn3-c3ccc(F)cc3)C[C@@]21C	62 nM	62%	1 nM	37%	93 nM	123 nM	21%								
C[C@]12Cc3cnn(-c4ccc(F)cc4)c3C=C1[C@H](O)C[C@@]2(O)CCc1ccc(F)cc1C(N)=O		< 5%	> 400 nM	< 5%			< 5%								
C[C@]12Cc3cnn(-c4ccc(F)cc4)c3C=C1CC[C@@]2(O)CCc1ccccc1C(N)=O	61 nM	82%	2 nM	60%	130 nM	56 nM	66%	199 µM·h	134 µM·h						
CNC(=O)c1ccc(CC[C@]2(O)CCC3=Cc4c(cnn4-c4ccc(F)cc4)C[C@@]32C)cc1		12%	155 nM	< 10%			< 10%								
CNC(=O)c1ccccc1CC[C@]1(O)CCC2=Cc3c(cnn3-c3ccc(F)cc3)C[C@@]21C	193 nM	50%	2 nM	49%	317 nM	263 nM	48%								
CC(C)(CO)NC(=O)c1ccccc1CC[C@]1(O)CCC2=Cc3c(cnn3-c3ccc(F)cc3)C[C@@]21C	33 nM	88%	1 nM	83%	30 nM	26 nM	71%								
C[C@@]12C(=Cc3c(cnn3-c3ccc(F)cc3)C1O)CC[C@@]2(O)CCc1ccc(F)cc1C(N)=O (stereo not given in full)		6%	58 nM	< 5%			< 5%								
C[C@]12Cc3cnn(-c4ccc(F)cc4)c3C=C1CC[C@@]2(O)CCc1c(F)cccc1C(N)=O	6 nM	90%	< 1 nM	82%	7 nM	3 nM	89%								
CC(C)(C)NC(=O)c1ccccc1CC[C@]1(O)CCC2=Cc3c(cnn3-c3ccc(F)cc3)C[C@@]21C	212 nM	79%	10 nM	23%	108 nM	246 nM	14%								
CCCNC(=O)c1ccccc1CC[C@]1(O)CCC2=Cc3c(cnn3-c3ccc(F)cc3)C[C@@]21C	81 nM	50%	2 nM	29%	85 nM	127 nM	17%								
Cc1cc2cnn(-c3ccc(F)cc3)c2cc1CCC(=O)CCc1ccc(F)cc1C(=O)O		< 5%	> 400 nM	< 5%			< 5%								
CNC(=O)c1cccc(CC[C@]2(O)CCC3=Cc4c(cnn4-c4ccc(F)cc4)C[C@@]32C)c1		< 10%	15 nM	< 10%			< 10%								
C[C@H]1C[C@@H]2[C@H]([C@@H](O)C[C@@]3(C)[C@H]2CC[C@]3(O)C(=O)CO)[C@@]2(C)C=CC(=O)C=C12 [METHYLPREDNISOLONE]										Active	Toxic				
CC1(NC(=O)c2c(F)cccc2CC[C@]2(O)CCC3=Cc4c(cnn4-c4ccc(F)cc4)C[C@@]32C)CC1	32 nM	81%	< 1 nM	41%	27 nM	20 nM	33%					64 µM·h	3.8 µM·h		
CCNC(=O)c1ccccc1CC[C@]1(O)CCC2=Cc3c(cnn3-c3ccc(F)cc3)C[C@@]21C	39 nM	65%	2 nM	51%	107 nM	88 nM	38%							50 µM·h	75 µM·h
C[C@]12Cc3cnn(-c4ccc(F)cc4)c3C=C1CC[C@@]2(O)CCc1cccc(F)c1C(=O)NC1(CO)CC1	23 nM	96%	3 nM	104%	35 nM	24 nM	79%								

— ChEMBL document CHEMBL2146476, “Discovery of selective glucocorticoid receptor modulator MK-5932” (Bioorg Med Chem, 2011)
